Source: PubChem
TDP2 absorb = TDP2 (human) inhibition, absorbance primary screen | AID 720702 | 370,000 compounds, 0.34% hits | inhibition, % at 12.8 µM | recombinant TDP2, T5PNP hydrolysis, p-nitrophenol absorbance 415 nm;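 active means inhibition above the mean of all tested compounds plus 3 SD, set per campaign, cut at about 25% in these data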;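 further: 0% = DMSO with enzyme and 100% = buffer with substrate but no TDP2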
Target sequence (O95551 whole entry, looked up): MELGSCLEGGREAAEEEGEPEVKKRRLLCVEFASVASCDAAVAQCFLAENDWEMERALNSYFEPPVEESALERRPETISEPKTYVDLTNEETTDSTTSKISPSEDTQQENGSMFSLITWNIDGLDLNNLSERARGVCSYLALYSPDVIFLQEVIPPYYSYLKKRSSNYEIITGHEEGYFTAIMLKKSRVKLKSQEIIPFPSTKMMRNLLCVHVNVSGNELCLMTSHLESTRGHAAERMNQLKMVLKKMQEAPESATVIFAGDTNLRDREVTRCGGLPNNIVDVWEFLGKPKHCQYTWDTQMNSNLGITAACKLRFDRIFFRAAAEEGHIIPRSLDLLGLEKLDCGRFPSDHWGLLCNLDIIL
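test system = human TDP2 enzyme | input = TDP2 enzyme at 120 nM final | medium = 50 mM Tris-HCl pH 7.5 with Mg2+, KCl, DTT, BSA | also added = T5PNP substrate, 5 mM | times = 2 h at 37 °C | technique = epi absorbance | benchmarks = high control without enzyme, low control DMSO plus TDP2 | replication = each compound tested once, singlicate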
HCV core dimer = HCV core protein dimerization inhibition. TR-FRET GST/Flag-core106 dimerization, 1536-well. 300,000 compounds, 0.33% hits. inhibition, % at 5 µM;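 active means inhibition above the mean of all tested compounds plus 3 SD, set per screening campaign, cut at about 45% in these data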
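System: GST/Flag-tagged HCV core106 proteins. Incubation: compound-protein-antibody incubation 4 h at 22.5 °C. Technique: HTRF with 340 nm excitation, 617/671 nm emission. Medium: KF-containing HEPES buffer, pH 7.45, DTT, CHAPS, BSA. Read-out: inhibition (%) from 671 over 617 nm ratio. Also added: Eu(K)-anti-GST 90 ng/mL plus XL665-anti-Flag 1 µg/mL.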
MBD2 inh = MBD2-methylated oligo binding inhibition. TR-FRET, MBD2 binding to methylated oligonucleotide. inhibition, % at 4.4 µM. 370,000 compounds, 0.31% hits. AID 686964; in the data active means inhibition above about 13%
UHRF1 binding = blocks human UHRF1 binding to methylated DNA; 370,000 compounds, 0.75% hits; AID 687016; UHRF1 binding to methylated oligo, TR-FRET; inhibition, % at 4.4 µM; Q96T88; in the data active means inhibition above about 21%;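 further: UHRF1 SRA domain binding a hemimethylated CpG hairpin DNA probe; 0% = median of test compound wells and 100% = reference inhibitor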
LEDGF integ inh = blocks HIV-1 LEDGF/p75-dependent DNA integration | AID 743269 | TR-FRET IN-LEDGF/p75 DNA integration, Eu/Cy5 | inhibition, % at 3.7 µM | 370,000 compounds, 0.64% hits;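 active means inhibition above the screen-wide mean plus 3 SD, cut at about 13% in these data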;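 further: signal is the Cy5 over europium emission ratio at 671 and 618 nm; 0% = plate median of compound wells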
The depositor's hits bear a star. Rows were chosen to be rich in hits. Some 1.8% of all compounds tested hit in one or more screens of this group.

Screening CCOC(=O)C1CCCN(C(=O)CN2C(=O)/C(=C/c3ccc(OC)cc3)Oc3ccccc32)C1 (configuration not stated) returned TDP2 absorb 13, HCV core dimer 0, MBD2 inh 6, UHRF1 binding 22* and LEDGF integ inh -2.
CC1Cc2ccccc2N1Cc1cc(=O)n2ccsc2n1 (configuration not stated) was read as TDP2 absorb 14, HCV core dimer 68*, MBD2 inh -1, UHRF1 binding -6 and LEDGF integ inh 5.
For CC(C)C[C@H](NC(=O)N1CCn2c1nc1ccccc12)C(=O)NCCc1ccccc1 the results were TDP2 absorb 3, HCV core dimer 7, MBD2 inh 2, UHRF1 binding 52* and LEDGF integ inh 1.
For O=[N+]([O-])c1cc(-c2ccccc2)cc([N+](=O)[O-])c1O the results were TDP2 absorb 6, MBD2 inh -11, UHRF1 binding -9 and LEDGF integ inh 1.
COC(=O)C1=C(C)N(c2ccccc2)C(=S)NC1c1ccccc1C(F)(F)F (configuration not stated) was read as TDP2 absorb -8, HCV core dimer 8, MBD2 inh -2, UHRF1 binding 44* and LEDGF integ inh -6.
Screening Cc1cnc(CNC(=O)c2ccc3sc([C@@H]4O[C@H](CO)[C@H](O)[C@H](O)[C@H]4O)nc3c2)cn1 returned TDP2 absorb 10, MBD2 inh 0, UHRF1 binding -1 and LEDGF integ inh 5.
For Cn1nc(-c2ccccc2)cc1NC(=O)Nc1ccc(C(C)(C)C)cc1 the results were TDP2 absorb -2, HCV core dimer -4, MBD2 inh 8, UHRF1 binding 29* and LEDGF integ inh 2.
Screening CCCC(=O)Nc1cc(S(=O)(=O)N2CCCCC2)ccc1N1CCOCC1 returned TDP2 absorb -25, MBD2 inh 4, UHRF1 binding 21* and LEDGF integ inh 4.
For COc1ccc(-c2nnn(CC(=O)N(CCCO)C(C(=O)NC3CCCC3)c3ccncc3)n2)cc1 (configuration not stated) the results were TDP2 absorb -2, HCV core dimer 0, MBD2 inh -1, UHRF1 binding 28* and LEDGF integ inh -9.
For N#Cc1ccc(-c2csc(NC(=O)c3ccc(N4C(=O)CCC4=O)cc3)n2)cc1 the results were TDP2 absorb 13, HCV core dimer 1, MBD2 inh -4, UHRF1 binding -3 and LEDGF integ inh 1.
COc1ccc(CC(=O)N2CCN(C(=O)c3ccc4nc(C)n(C5CCCC5)c4c3)CC2)cc1 was read as TDP2 absorb 3, MBD2 inh -3, UHRF1 binding 0 and LEDGF integ inh 0.
Screening COc1ccc(S(=O)(=O)Nc2cc3c4c(c2)CC(=O)N4CCC3)cc1 returned TDP2 absorb -2, HCV core dimer -5, MBD2 inh -1, UHRF1 binding -2 and LEDGF integ inh -3.
Nc1nc(SCc2ccc(Br)cc2)[nH]c(=O)c1-c1ccccc1 was read as TDP2 absorb -6, HCV core dimer 8, MBD2 inh 8, UHRF1 binding 29* and LEDGF integ inh 0.
Screening CC(C)C[C@@H](CN)NC(=O)c1nc[nH]c1C(=O)N[C@@H](Cc1ccccc1)C(=O)CNC[C@H](C)NC(=O)c1nc[nH]c1C(=O)N[C@@H](CC(C)C)C(=O)O returned TDP2 absorb 1, MBD2 inh 9, UHRF1 binding 21* and LEDGF integ inh -2.
Screening O=C(c1cccs1)N1CC[C@H]2[C@H](CCCN2Cc2ccc(F)cc2)C1 returned TDP2 absorb 4, MBD2 inh 3, UHRF1 binding 1 and LEDGF integ inh -3.
COc1ccccc1NC(=O)Cc1cccs1 was read as TDP2 absorb 9, HCV core dimer 7, MBD2 inh 1, UHRF1 binding -1 and LEDGF integ inh 1.
`CC(C)c1ccc(NC(=O)C2C3C=CC4(O3)C2C(=O)N(CCN2CCOCC2)C4C(=O)NC2CCCCC2)cc1` (configuration not stated) gave TDP2 absorb -13, HCV core dimer -1, MBD2 inh -1, UHRF1 binding 4 and LEDGF integ inh 4.
For O=C(CN(CCc1ccccc1)S(=O)(=O)c1ccc(F)cc1)N1CCOCC1 the results were TDP2 absorb -2, MBD2 inh -1, UHRF1 binding 1 and LEDGF integ inh 0.
For COC(=O)C1CN(Cc2ccc(Cl)cc2)CCS(=O)(=O)N1Cc1cn(Cc2ccccc2)nn1 (configuration not stated) the results were TDP2 absorb 2, MBD2 inh 4, UHRF1 binding 9 and LEDGF integ inh 2.
